The values below come from ChEMBL document CHEMBL4834396, “Molecular Recognition and Imaging of Human Telomeric G-Quadruplex DNA in Live Cells: A Systematic Advancement of Thiazole Orange Scaffold To Enhance Binding Specificity and Inhibition of Gene Expression” (J Med Chem, 2021).

Data set [1] deals with Quadruplex DNA. Description: Binding affinity to c-myc promoter G-quadruplex DNA Pu22 (unknown origin) assessed as equilibrium binding constant at 5 uM at 25 degreeC by […]. Format: nucleic-acid assay. The method, boiled down:
(§1)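 Fluorescence titration: ligand 5 μM in 10 mM Tris-HCl pH 7.4 with 60 mM KCl, nucleic acid added until saturation, 25 °C. Keq from nonlinear fit of F/F0 to an independent-site model.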

Data set [2] in a line: Water solubility of compound at 25 degreeC. Format: physicochemical. The method, boiled down: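 Solubility in water measured at 25 °C.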
In data set [3] the test system is Quadruplex DNA. Description: Binding affinity to telomeric Telo21 G-quadruplex DNA (unknown origin) assessed as equilibrium binding constant at 5 uM at 25 degreeC by […]. Format: nucleic-acid assay. The method, boiled down:
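Fluorescence titration: ligand at 5 μM in 10 mM Tris-HCl, pH 7.4, with 60 mM KCl, 25 °C. DNA was added slowly until saturation. Keq was obtained by nonlinear fitting of F/F0 to an independent-site model.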

The subject of the next data set is rRNA. As to the kind of experiment: Binding affinity to rRNA (unknown origin) assessed as equilibrium binding constant at 5 uM at 25 degreeC […]. The format is nucleic-acid assay. The essentials:
as §1

Data set [4] deals with Quadruplex DNA. As to the kind of experiment: Binding affinity to telomeric Htg24 G-quadruplex DNA (unknown origin) assessed as equilibrium binding constant at 5 uM at 25 degreeC by […]. Format: nucleic-acid assay. The essentials:
as §1

A further data set relates to DNA. As to the kind of experiment: Binding affinity to ds26 DNA (unknown origin) assessed as equilibrium binding constant at 5 uM at 25 degreeC by […]. Format: nucleic-acid assay. The essentials:
as §1

The test system of data set [5] is HeLa. As to the kind of experiment: Downregulation of hTERC mRNA expression in human HeLa cells at 5 to 20 uM by qRT-PCR analysis. Format: functional, cell-based. The conditions noted are these: dose 5-20 µM. The essentials: (§2)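 HeLa cells were treated with graded compound concentrations, then incubated 36 h. RNA was extracted with Trizol/chloroform, reverse transcribed and quantified by qRT-PCR. GAPDH served as internal control, with relative expression by the ΔΔCt method; three independent experiments, mean ± SD.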
Background: In qPCR the cycle at which signal appears reflects the starting amount.

The next data set relates to 16HBE14o-. As to the kind of experiment: Cytotoxicity against human 16HBE14o- cells assessed as cell viability incubated for 48 hrs by MTT assay. Format: cell-based. The settings on record: 36 h, in the assay text read “36 hrs” for “48 hrs”. The method, boiled down: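 Cells were plated and grown 48 h at 37 °C, 5% CO2, in DMEM with 10% FBS. They were then given graded ligand concentrations for 36 h and treated with MTT (5 mg/ml) for 4 h in the dark. Formazan was dissolved in DMSO and absorbance read at 577 nm. IC50 was taken from a sigmoidal dose–response fit; three independent experiments.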

In another data set the test system is HepG2. As to the kind of experiment: Antiproliferative activity against human HepG2 cells assessed as reduction in cell viability […] by MTT assay. Format: functional, cell-based. (In general: Tetrazolium dyes change colour on reduction, which living cells bring about.)
Data set [6] deals with HeLa. Description: Antiproliferative activity against human HeLa cells assessed as reduction in cell viability […] by MTT assay. Format: functional, cell-based.
For another data set, the system named is PC-3. Description: Antiproliferative activity against human PC-3 cells assessed as reduction in cell viability […] by MTT assay. Format: functional, cell-based.
For data set [7], the system named is Quadruplex DNA. As to the kind of experiment: Binding affinity to telomeric Htg24 G-quadruplex DNA (unknown origin) assessed as stroke shift under at 480 to 483 nm at pH 7.4 by spectrophotometric method.
Another data set concerns MCF7. As to the kind of experiment: Antiproliferative activity against human MCF7 cells assessed as reduction in cell viability […] by MTT assay. The format is functional, cell-based.
In data set [8] the test system is HeLa. Description: Downregulation of hTERT mRNA expression in human HeLa cells at 5 to 20 uM by qRT-PCR analysis. The format is functional, cell-based. The conditions noted are these: dose 5-20 µM. The method, boiled down: as §2
Data set [9] has as its system Quadruplex DNA. As to the kind of experiment: Stabilization of telomeric Htg24 G-quadruplex DNA (unknown origin) assessed as inhibition of DNA amplification at 20 uM by PCR analysis. Format: nucleic-acid assay. The method, boiled down: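 Taq polymerase stop assay: Htg24 or its non-G4 mutant template (5 μM) with 2 μM of each oligomer, […] and ligand at 0–20 μM. Cycling was 94 °C for 5 min, then 30 cycles of 94/56/72 °C at 30 s each. Products were resolved on 15% PAGE and stained with SYBR Gold.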

Data set [10] concerns Quadruplex DNA. Description: Binding affinity to telomeric Htg24 G-quadruplex DNA (unknown origin) assessed as fluorescence quantum yield by fluorescence spectrophotometric method. Format: nucleic-acid assay. The essentials:
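Fluorescence quantum yield determined against fluorescein (Φ = 0.95) in 1% NaOH ethanol. Five increasing ligand concentrations added to fixed DNA, with absorbance and emission recorded for each.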

In a further data set the test system is U-87 MG. Description: Antiproliferative activity against human U87 cells assessed as reduction in cell viability […] by MTT assay. Format: functional, cell-based, U-87MG ATCC.
Data set [11] has as its system Quadruplex DNA. Description: Binding affinity to telomeric Htg24 G-quadruplex DNA (unknown origin) assessed as emission wavelength at 480 to 483 nm at pH 7.4 by spectrophotometric method. The format is nucleic-acid assay.
The subject of data set [12] is Quadruplex DNA. As to the kind of experiment: Displacement of 2-((E)-4-(Dimethylamino)styryl)-1-methyl-4-((Z)-(3-(3-morpholinopropyl)benzo[d]thiazol-2(3H)-ylidene)methyl)quinolin-1-ium iodide from telomeric Htg24 G4 quadruplex DNA in human U87 cells assessed as decrease in fluorescence intensity at 5 to 20 uM by competition binding assay. The settings on record: dose 5-20 µM. The format is cell-based. The essentials: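 Live U87 cells were stained with probe at 5 μM plus DAPI and co-treated with BRACO19 at 5, 10, 15 or 20 μM. Confocal imaging used excitation at 488 or 571 nm for the probe and 402 nm for DAPI. Nuclear spot intensity was compared across concentrations.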

Data set [13] deals with HeLa. Description: Induction of cellular senescence in human HeLa cells assessed as positive SA-beta-Gal cells at 0.5 to 4 uM incubated for 18 days by inverted fluorescence microscopic analysis. The settings on record: dose 0.5-4 µM, time 18.0 day. Format: functional, cell-based. The essentials: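 HeLa cells were exposed to compound for 18 days, with drug-containing medium replaced every three days. Cells were then fixed 15 min at room temperature and stained for β-galactosidase at 37 °C overnight. Stained cells were examined under an inverted microscope.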

The source made the active and inactive calls. No cut-off for these calls is given here.

The solubility is the dissolved amount per volume that the medium holds. Usually IC50 stands for the concentration needed to halve the response being measured.

For `CC1CCN(CCCN2/C(=C/c3cc(/C=C/c4ccc(O)cc4)[n+](C)c4ccccc34)Sc3ccccc32)CC1.[I-]`, the Kb in the data set with Quadruplex DNA [1] was found to be 550000 M⁻¹. Moreover, the concentration in solution in data set [2] (solubility) was 147 µM.

For `C[n+]1c(/C=C/c2ccc(O)cc2)cc(/C=C2\Sc3ccccc3N2CCCN2CCOCC2)c2ccccc21.[I-]`, in data set [2], the concentration in solution (solubility) came to 167 µM. In addition, the Kb with Quadruplex DNA [3] turned out to be 965000 M⁻¹.

As for `CSc1ccc(/C=C/c2cc(/C=C3\Sc4ccccc4N3CCCN3CCC(C)CC3)c3ccccc3[n+]2C)cc1.[I-]`, the Kb in the data set with Quadruplex DNA [1] came out at 766000 M⁻¹; in the data set with rRNA, 787000 M⁻¹; in the data set with Quadruplex DNA [4] it was 689000 M⁻¹; in the data set on Quadruplex DNA [3], 650000 M⁻¹; in the data set on DNA, 755000 M⁻¹. In data set [2], this molecule yielded a solubility of 98.4 µM.

Regarding `CC1CCN(CCCN2/C(=C/c3cc(/C=C/c4ccc(N(c5ccccc5)c5ccccc5)cc4)[n+](C)c4ccccc34)Sc3ccccc32)CC1.[I-]`, the Kb with Quadruplex DNA [1] is 907000 M⁻¹; with Quadruplex DNA [4], 722000 M⁻¹; in the data set with Quadruplex DNA [3], 785000 M⁻¹; in the data set on DNA it was 154000 M⁻¹. Also, in [2], the solubility is 77.2 µM.

For `CC1CCN(CCCN2/C(=C/c3cc(/C=C/c4ccc(N(C)C)cc4)[n+](C)c4ccccc34)Sc3ccccc32)CC1.[I-]`, the result with HeLa [5], with HeLa [8] and in the data set on Quadruplex DNA [9] was Active. Further, the IC50 in the data set on 16HBE14o- was 34.8 µM; in the data set with HepG2 it was 11 µM; in the data set on HeLa [6], 21.2 µM; in the data set on PC-3, 14.6 µM; with MCF7 it was 12.6 µM; with U-87 MG, 14.7 µM. Moreover, the Kb in the data set on rRNA was 840000 M⁻¹. Besides, the Activity in the data set on Quadruplex DNA [7] is 165 nm; in the data set on Quadruplex DNA [10] it was 0.317; with Quadruplex DNA [11], 648 nm. Also, in data set [2], the solubility is 105 µM.

Regarding `C[n+]1c(/C=C/c2ccc(N(c3ccccc3)c3ccccc3)cc2)cc(/C=C2\Sc3ccccc3N2CCCN2CCOCC2)c2ccccc21.[I-]`, the Kb worked out at 645000 M⁻¹ in the data set on Quadruplex DNA [1], 490000 M⁻¹ in the data set with Quadruplex DNA [4], 523000 M⁻¹ with Quadruplex DNA [3] and 272000 M⁻¹ in the data set with DNA. Also, the solubility in [2] was determined as 70.7 µM.

As to `CC1CCN(CCCN2/C(=C/c3cc(/C=C/c4ccc(C#N)cc4)[n+](C)c4ccccc34)Sc3ccccc32)CC1.[I-]`, the Kb is 983000 M⁻¹ with Quadruplex DNA [1], 786000 M⁻¹ in the data set with rRNA, 902000 M⁻¹ in the data set on Quadruplex DNA [4] and 957000 M⁻¹ with Quadruplex DNA [3]. In data set [2], this molecule showed a solubility of 82.7 µM.

With `CSc1ccc(/C=C/c2cc(/C=C3\Sc4ccccc4N3CCCN3CCOCC3)c3ccccc3[n+]2C)cc1.[I-]`, the Kb was 486000 M⁻¹ in the data set with Quadruplex DNA [1]; 764000 M⁻¹ with rRNA; 325000 M⁻¹ with Quadruplex DNA [4]; 301000 M⁻¹ in the data set with Quadruplex DNA [3]; 657000 M⁻¹ in the data set on DNA. Besides, the outcome in the data set with HeLa [5], in the data set on HeLa [8] and in the data set on Quadruplex DNA [9] was inactive. Also, the IC50 in the data set on 16HBE14o- stood at 58 µM; in the data set on HepG2 it was 96.5 µM; in the data set on HeLa [6], 90.3 µM; in the data set with PC-3 it was 91.1 µM; with MCF7, 105 µM; in the data set with U-87 MG it was 96.8 µM. In addition, the solubility in data set [2] was found to be 87.3 µM.

As for `C[n+]1c(/C=C/c2ccc(C#N)cc2)cc(/C=C2\Sc3ccccc3N2CCCN2CCOCC2)c2ccccc21.[I-]`, the Kb was 443000 M⁻¹ in the data set on Quadruplex DNA [1]; 501000 M⁻¹ in the data set on rRNA; 505000 M⁻¹ with Quadruplex DNA [4]; 722000 M⁻¹ in the data set on Quadruplex DNA [3]; 379000 M⁻¹ with DNA. Also, the solubility in data set [2] was 83 µM.

With `CN(C)c1ccc(Nc2c3ccc(NC(=O)CCN4CCCC4)cc3nc3cc(NC(=O)CCN4CCCC4)ccc23)cc1`, the outcome in the data set on HeLa [5], with HeLa [8], in the data set on Quadruplex DNA [9], in the data set on Quadruplex DNA [12] and in the data set on HeLa [13] was Active.
